{
  "source": "ChEMBL document CHEMBL1828623",
  "about": "“Overcoming hERG activity in the discovery of a series of 4-azetidinyl-1-aryl-cyclohexanes as CCR2 antagonists” (Bioorg Med Chem Lett, 2011)",
  "data": [
    {"molecular_target": "C-C chemokine receptor type 2 (Homo sapiens, UniProt P41597)", "sequence (P41597 whole entry)": "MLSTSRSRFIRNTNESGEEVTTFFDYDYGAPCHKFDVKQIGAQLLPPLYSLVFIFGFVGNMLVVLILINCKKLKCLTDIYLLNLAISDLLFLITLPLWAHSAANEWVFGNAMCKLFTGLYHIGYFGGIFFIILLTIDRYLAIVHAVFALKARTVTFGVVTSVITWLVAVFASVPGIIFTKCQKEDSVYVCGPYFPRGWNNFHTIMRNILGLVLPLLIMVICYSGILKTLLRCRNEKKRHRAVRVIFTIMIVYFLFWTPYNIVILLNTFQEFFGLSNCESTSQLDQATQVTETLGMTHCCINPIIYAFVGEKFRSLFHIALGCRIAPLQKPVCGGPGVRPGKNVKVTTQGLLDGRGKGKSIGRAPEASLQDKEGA", "assay": "Displacement of [125I]-MCP1 from CCR2 in human THP1 cells after 2 hrs by microplate scintillation and luminescence counting", "assay_type": "cell-based, THP-1", "how_it_was_run": "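They were incubated with 0.5 nM ¹²⁵I-MCP-1 and varying test compound concentrations for 2 h at 30 °C. Cold MCP-1 defined nonspecific binding. Buffer-only blanks were subtracted and values compared with vehicle.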", "units": {"IC50": "µM"}, "values": [
      {"smiles": "O=C(CNC(=O)c1cccc(C(F)(F)F)c1)NC1CN([C@H]2CC[C@](O)(c3cccnc3)CC2)C1", "IC50": 0.19},
      {"smiles": "O=C(CNC(=O)c1cccc(C(F)(F)F)c1)NC1CN([C@H]2CC[C@@H](c3ccc4c(c3)OCO4)CC2)C1", "IC50": 0.005},
      {"smiles": "O=C(CNC(=O)c1cccc(C(F)(F)F)c1)NC1CN([C@H]2CC[C@H](c3ccc4c(c3)OCO4)CC2)C1", "IC50": 1.8},
      {"smiles": "O=C(CNC(=O)c1cccc(C(F)(F)F)c1)NC1CN(C2CC=C(c3ccc4c(c3)OCO4)CC2)C1", "note": "(stereo not drawn)", "IC50": 1},
      {"smiles": "O=C(CNC(=O)c1cccc(C(F)(F)F)c1)NC1CN(C2CCN(c3ccc4c(c3)OCO4)CC2)C1", "IC50": "> 25"},
      {"smiles": "O=C(CNC(=O)c1cccc(C(F)(F)F)c1)NC1CN([C@H]2CC[C@H](c3ccccc3)CC2)C1", "IC50": 0.035},
      {"smiles": "O=C(CNC(=O)c1ccccc1)NC1CN([C@H]2CC[C@H](c3ccc4c(c3)OCO4)CC2)C1", "IC50": 0.39},
      {"smiles": "O=C(CNC(=O)c1ccc(C(F)(F)F)cc1)NC1CN([C@H]2CC[C@H](c3ccc4c(c3)OCO4)CC2)C1", "IC50": 1.2},
      {"smiles": "COc1ccc([C@H]2CC[C@H](N3CC(NC(=O)CNC(=O)c4cccc(C(F)(F)F)c4)C3)CC2)cc1", "IC50": 0.01},
      {"smiles": "O=C(CNC(=O)c1cccc(C(F)(F)F)c1)NC1CN([C@H]2CC[C@H](c3ccc(O)cc3)CC2)C1", "IC50": 0.021},
      {"smiles": "O=C(CNC(=O)c1cccc(C(F)(F)F)c1)NC1CN([C@H]2CC[C@H](c3ccc(C(=O)O)cc3)CC2)C1", "IC50": 0.07},
      {"smiles": "O=C(CNC(=O)c1cccc(C(F)(F)F)c1)NC1CN([C@H]2CC[C@H](c3ccc(N4CCCC4)cc3)CC2)C1", "IC50": 0.061},
      {"smiles": "O=C(CNC(=O)c1cccc(C(F)(F)F)c1)NC1CN([C@H]2CC[C@H](c3ccc4[nH]cnc4c3)CC2)C1", "IC50": 0.027},
      {"smiles": "O=C(CNC(=O)c1cccc(C(F)(F)F)c1)NC1CN([C@H]2CC[C@H](c3cccnc3)CC2)C1", "IC50": 0.045},
      {"smiles": "COc1ccc([C@H]2CC[C@H](N3CC(NC(=O)CNC(=O)c4cccc(C(F)(F)F)c4)C3)CC2)cn1", "IC50": 0.007},
      {"smiles": "COc1cnccc1[C@H]1CC[C@H](N2CC(NC(=O)CNC(=O)c3cccc(C(F)(F)F)c3)C2)CC1", "IC50": 0.032},
      {"smiles": "COc1cc([C@H]2CC[C@H](N3CC(NC(=O)CNC(=O)c4cccc(C(F)(F)F)c4)C3)CC2)ccn1", "IC50": 0.025},
      {"smiles": "O=C(CNC(=O)c1cccc(C(F)(F)F)c1)NC1CN([C@H]2CC[C@H](c3ccc(O)cn3)CC2)C1", "IC50": 0.013},
      {"smiles": "O=C(CNC(=O)c1cccc(C(F)(F)F)c1)NC1CN([C@H]2CC[C@H](c3ccncc3O)CC2)C1", "IC50": 0.052},
      {"smiles": "Nc1ccc([C@H]2CC[C@H](N3CC(NC(=O)CNC(=O)c4cccc(C(F)(F)F)c4)C3)CC2)nc1", "IC50": 0.085},
      {"smiles": "O=C(CNC(=O)c1cccc(C(F)(F)F)c1)NC1CN([C@H]2CC[C@](O)(c3ccc(F)cc3)CC2)C1", "IC50": 0.21},
      {"smiles": "N#Cc1cccc([C@]2(O)CC[C@@H](N3CC(NC(=O)CNC(=O)c4cccc(C(F)(F)F)c4)C3)CC2)c1", "IC50": 0.41},
      {"smiles": "COc1ccc([C@]2(O)CC[C@@H](N3CC(NC(=O)CNC(=O)c4cccc(C(F)(F)F)c4)C3)CC2)cc1", "IC50": 0.02},
      {"smiles": "O=C(CNC(=O)c1cccc(C(F)(F)F)c1)NC1CN([C@H]2CC[C@](O)(c3ccc4c(c3)OCO4)CC2)C1", "IC50": 0.022},
      {"smiles": "O=C(CNC(=O)c1cccc(C(F)(F)F)c1)NC1CN([C@H]2CC[C@](O)(c3ccc4c(c3)OCC4)CC2)C1", "IC50": 0.025},
      {"smiles": "Cc1cccc(C)c1[C@]1(O)CC[C@@H](N2CC(NC(=O)CNC(=O)c3cccc(C(F)(F)F)c3)C2)CC1", "IC50": "> 25"},
      {"smiles": "N[C@]1(c2ccccc2)CC[C@H](N2CC(NC(=O)CNC(=O)c3cccc(C(F)(F)F)c3)C2)CC1", "IC50": 0.24},
      {"smiles": "N#C[C@]1(c2ccccc2)CC[C@H](N2CC(NC(=O)CNC(=O)c3cccc(C(F)(F)F)c3)C2)CC1", "IC50": "> 25"},
      {"smiles": "O=C(CNC(=O)c1cccc(C(F)(F)F)c1)NC1CN([C@H]2CC[C@](C(=O)O)(c3ccccc3)CC2)C1", "IC50": "> 25"},
      {"smiles": "O=C(CNC(=O)c1cccc(C(F)(F)F)c1)NC1CN([C@H]2CC[C@](CO)(c3ccccc3)CC2)C1", "IC50": "> 25"},
      {"smiles": "O=C(CNC(=O)c1cccc(C(F)(F)F)c1)NC1CN(C2CCC(c3c[nH]c4ccccc34)CC2)C1", "note": "(mixture of isomers)", "IC50": "< 1"}
    ]},
    {"molecular_target": "Voltage-gated inwardly rectifying potassium channel KCNH2 (Homo sapiens, UniProt Q12809)", "sequence (Q12809 whole entry)": "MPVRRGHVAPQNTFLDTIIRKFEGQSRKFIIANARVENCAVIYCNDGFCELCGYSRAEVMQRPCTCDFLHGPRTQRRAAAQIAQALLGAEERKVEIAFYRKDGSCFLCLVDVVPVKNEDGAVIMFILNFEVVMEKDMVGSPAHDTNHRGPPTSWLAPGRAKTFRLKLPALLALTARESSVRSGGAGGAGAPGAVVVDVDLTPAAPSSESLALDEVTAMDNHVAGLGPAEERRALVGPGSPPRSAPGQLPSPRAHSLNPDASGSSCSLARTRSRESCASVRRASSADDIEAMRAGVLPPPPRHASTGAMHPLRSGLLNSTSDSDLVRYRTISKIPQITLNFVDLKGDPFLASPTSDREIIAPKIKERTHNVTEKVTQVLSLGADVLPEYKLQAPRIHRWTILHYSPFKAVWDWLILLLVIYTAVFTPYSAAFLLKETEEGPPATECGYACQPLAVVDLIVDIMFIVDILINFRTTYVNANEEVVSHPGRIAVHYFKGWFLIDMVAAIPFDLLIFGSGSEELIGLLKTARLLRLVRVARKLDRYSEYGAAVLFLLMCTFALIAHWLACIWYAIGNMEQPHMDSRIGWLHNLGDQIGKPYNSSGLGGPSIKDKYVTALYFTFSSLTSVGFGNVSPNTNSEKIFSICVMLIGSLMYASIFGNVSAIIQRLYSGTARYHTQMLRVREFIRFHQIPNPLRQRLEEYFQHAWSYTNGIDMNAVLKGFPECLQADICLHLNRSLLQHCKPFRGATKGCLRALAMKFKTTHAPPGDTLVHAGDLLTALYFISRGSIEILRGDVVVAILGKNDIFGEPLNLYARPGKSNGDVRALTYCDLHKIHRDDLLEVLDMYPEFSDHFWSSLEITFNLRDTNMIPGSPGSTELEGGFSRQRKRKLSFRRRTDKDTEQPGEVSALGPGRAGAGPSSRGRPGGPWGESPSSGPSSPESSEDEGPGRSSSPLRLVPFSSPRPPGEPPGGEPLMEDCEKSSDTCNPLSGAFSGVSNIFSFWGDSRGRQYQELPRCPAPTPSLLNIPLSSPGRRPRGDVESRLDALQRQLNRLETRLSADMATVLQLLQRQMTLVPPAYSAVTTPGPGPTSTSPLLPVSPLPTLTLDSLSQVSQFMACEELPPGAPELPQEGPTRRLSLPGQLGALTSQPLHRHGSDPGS", "assay": "Displacement of [3H]astemizole from human ERG expressed in HEK293 cells after 1 hr", "units": {"IC50": "µM"}, "values": [
      {"smiles": "O=C(CNC(=O)c1ccc(C(F)(F)F)cc1)NC1CN([C@H]2CC[C@H](c3ccc4c(c3)OCO4)CC2)C1", "IC50": 1.5},
      {"smiles": "O=C(CNC(=O)c1cccc(C(F)(F)F)c1)NC1CN(C2CCC(c3c[nH]c4ccccc34)CC2)C1", "note": "(mixture of isomers)", "IC50": 2.4}
    ]}
  ]
}
